M5 antag – CHRM5 antagonism in calcium assay | P08912 | CHO-hM5 cells, Fluo-8 calcium fluorescence, ACh EC80 | inhibition, % at 3 µM | 0.59% of 360,000 active;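 active = inhibition above a per-plate cutoff, the mean of that plate's test compounds plus 3 SD, cut at about 27% in these data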
Target sequence (P08912 whole entry, looked up): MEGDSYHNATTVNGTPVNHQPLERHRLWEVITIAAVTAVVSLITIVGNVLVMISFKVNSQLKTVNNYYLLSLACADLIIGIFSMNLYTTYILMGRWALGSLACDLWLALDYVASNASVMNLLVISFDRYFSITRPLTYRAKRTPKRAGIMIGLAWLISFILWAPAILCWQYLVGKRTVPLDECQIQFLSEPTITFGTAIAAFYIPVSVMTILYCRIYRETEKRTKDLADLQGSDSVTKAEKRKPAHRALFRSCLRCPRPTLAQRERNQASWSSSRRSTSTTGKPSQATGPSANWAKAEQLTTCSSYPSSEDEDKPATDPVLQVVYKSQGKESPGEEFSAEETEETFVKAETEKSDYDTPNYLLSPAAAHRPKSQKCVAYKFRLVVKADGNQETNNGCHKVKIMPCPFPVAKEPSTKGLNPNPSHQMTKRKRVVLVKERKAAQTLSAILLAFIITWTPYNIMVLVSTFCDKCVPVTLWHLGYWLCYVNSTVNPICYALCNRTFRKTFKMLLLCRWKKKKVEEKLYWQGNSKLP
CHRM5 PAM – CHRM5 positive allosteric modulation | AID 624038 | 0.3% of 360,000 active | CHO-K1 hM5, Fluo-8 calcium, ACh EC20 PAM; 0% = ACh EC20, 100% = ACh EC100 | P08912 | activation, % at 3 µM;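 active = activation above the run cutoff, the mean activation of all test compounds plus 3 SD, cut at about 18% in these data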
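Assay system: CHO-K1 hM5 cells / Incubation: Fluo-8 loading 80 min at 37 °C plus 30 min room temperature / Technique: Fluo-8 calcium dye fluorescence, kinetic read / Repeats: single replicate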
CHRM5 agonist – CHRM5 agonism in calcium assay | CHO-K1 hM5 cells, Fluo-8 calcium fluorescence; 0% DMSO wells, 100% maximal acetylcholine response | activation, % at 3 µM | 0.19% of 360,000 active | AID 624037;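 active = activation above the run's mean over test compounds plus 3 SD, cut at about 23% in these data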;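 note: signal is peak over basal fluorescence ratio across the kinetic read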
CHRM4 antagonist – blocks acetylcholine activation of human M4 receptor; AID 624125; inhibition, % at 3 µM; 0.73% of 360,000 active; CHO-hM4 cells, ACh EC80, Fluo-8 calcium fluorescence;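 active = inhibition above its plate's cutoff, the mean inhibition of sample wells plus 3 SD, cut at about 27% in these data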
CHRM4 PAM – potentiates acetylcholine response at human M4 receptor. P08173. CHO-K1 hM4/Gqi5, Fluo-8 calcium fluorescence, ACh EC20; 0% = ACh EC20, 100% = maximal ACh. activation, % at 3 µM. 0.4% of 360,000 active. AID 624126;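 active = activation above its plate's cutoff, the mean activation of sample wells plus 3 SD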
CHRM4 agonist – CHRM4 agonism in calcium assay | P08173 | CHO-K1 hM4/Gqi5, Fluo-8 calcium fluorescence; vehicle 0%, full acetylcholine response 100% | activation, % at 3 µM | 0.14% of 360,000 active;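 active = activation above the run mean over all test wells plus 3 SD, cut at about 32% in these data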;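 note: peak over basal fluorescence ratio per well then scaled between controls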
Numbers stand for hits. Hits are enriched below; roughly 1.8% of the tested compounds scored in any of these assays.

`CC(=O)Nc1ccc(S(=O)(=O)Nc2cccc3cccnc23)cc1` gave M5 antag inactive, CHRM5 PAM inactive, CHRM5 agonist inactive, CHRM4 antagonist inactive, CHRM4 PAM inactive and CHRM4 agonist inactive.
For CCOCCCNC(=O)c1cc(Cl)c(NC(=O)C2=C(C)OCCS2)cc1OC the results were M5 antag inactive, CHRM5 PAM inactive, CHRM5 agonist inactive, CHRM4 antagonist inactive, CHRM4 PAM inactive and CHRM4 agonist inactive.
Screening CC(=O)c1sc(NC(=O)COc2ccc([N+](=O)[O-])cc2)nc1C returned M5 antag inactive, CHRM5 PAM inactive, CHRM5 agonist inactive, CHRM4 antagonist inactive, CHRM4 PAM inactive and CHRM4 agonist inactive.
O=C(COC(=O)Cc1ccsc1)Nc1ccc(Br)cc1F was read as M5 antag inactive, CHRM5 PAM inactive, CHRM5 agonist inactive, CHRM4 antagonist inactive, CHRM4 PAM inactive and CHRM4 agonist inactive.
Screening CCCNC(=O)C1(C)CCCN(Cc2ccc(-n3ccnc3)cc2)C1 (stereo not given) returned M5 antag inactive, CHRM5 PAM inactive, CHRM5 agonist inactive, CHRM4 antagonist inactive, CHRM4 PAM inactive and CHRM4 agonist inactive.
Screening Cc1cccc(OC(=O)NCCOC(=O)N(O)c2ccc(Cl)cc2)c1 returned M5 antag 32, CHRM5 PAM inactive, CHRM5 agonist inactive, CHRM4 antagonist inactive, CHRM4 PAM inactive and CHRM4 agonist inactive.
Screening O=C(OCCN1CCOCC1)c1ccc(Cl)cc1Cl returned M5 antag inactive, CHRM5 PAM inactive, CHRM5 agonist inactive, CHRM4 antagonist inactive, CHRM4 PAM 15 and CHRM4 agonist inactive.
Screening Cc1cccc(OCC(=O)Oc2ccc(Cl)cc2)c1 returned M5 antag inactive, CHRM5 PAM inactive, CHRM5 agonist inactive, CHRM4 antagonist inactive, CHRM4 PAM inactive and CHRM4 agonist inactive.
COc1cccc(NC(=O)Cn2c(CCC(=O)O)ccc2-c2cccs2)c1 was read as M5 antag inactive, CHRM5 PAM 19, CHRM5 agonist inactive, CHRM4 antagonist inactive, CHRM4 PAM inactive and CHRM4 agonist inactive.
Screening S=C(Nc1cccc(Cl)c1Cl)NC1CCN(Cc2ccccc2)CC1 returned M5 antag inactive, CHRM5 PAM inactive, CHRM5 agonist inactive, CHRM4 antagonist inactive, CHRM4 PAM inactive and CHRM4 agonist inactive.
`CCS(=O)(=O)c1ncc(Cl)c(C(=O)Nc2ccc(S(=O)(=O)N(C)c3ccccc3)cc2)n1` gave M5 antag inactive, CHRM5 PAM inactive, CHRM5 agonist inactive, CHRM4 antagonist 59, CHRM4 PAM inactive and CHRM4 agonist inactive.
For CC(C)=CCCC(C)=CCN1C(=O)CN(C)C1=O the results were M5 antag inactive, CHRM5 PAM inactive, CHRM5 agonist inactive, CHRM4 antagonist inactive, CHRM4 PAM inactive and CHRM4 agonist inactive.
For O=C(CCNC(=O)c1ccc([N+](=O)[O-])cc1)NNC(=O)c1ccccc1F the results were M5 antag inactive, CHRM5 PAM inactive, CHRM5 agonist inactive, CHRM4 antagonist inactive, CHRM4 PAM 26 and CHRM4 agonist inactive.
`COc1ccccc1NC(=O)CSc1nnc(-c2ccncc2)o1` gave M5 antag inactive, CHRM5 PAM 23, CHRM5 agonist inactive, CHRM4 antagonist inactive, CHRM4 PAM inactive and CHRM4 agonist inactive.
CC(C)CC(=NNC(=O)c1ccncc1)c1cc(Cl)ccc1O was read as M5 antag inactive, CHRM5 PAM inactive, CHRM5 agonist 38, CHRM4 antagonist inactive, CHRM4 PAM inactive and CHRM4 agonist 40.
Screening CCN(CC(=O)Nc1ccc(NC(C)=O)cc1)C(=O)c1ccc(N(C)S(=O)(=O)c2ccc(C)cc2)cc1 returned M5 antag inactive, CHRM5 PAM inactive, CHRM5 agonist inactive, CHRM4 antagonist inactive, CHRM4 PAM inactive and CHRM4 agonist inactive.
`CCOc1cccc(-c2c(C(=O)N/N=C/c3cccs3)nnn2-c2nonc2N)c1` gave M5 antag inactive, CHRM5 PAM 28, CHRM5 agonist 28, CHRM4 antagonist inactive, CHRM4 PAM inactive and CHRM4 agonist inactive.
For CCOC(=O)C1CCCN(c2cc(=O)n(Cc3ccc(F)cc3)c(=O)[nH]2)C1 (stereo not given) the results were M5 antag inactive, CHRM5 PAM inactive, CHRM5 agonist 24, CHRM4 antagonist inactive, CHRM4 PAM inactive and CHRM4 agonist inactive.
For COc1cc(/C=C2/CC/C(=C/c3ccc(O)c(OC)c3)C2=O)ccc1O the results were M5 antag 36, CHRM5 PAM inactive, CHRM5 agonist 25, CHRM4 antagonist inactive, CHRM4 PAM inactive and CHRM4 agonist inactive.
`CCn1c(C)cc2c(c1=O)C(c1ccc3c(c1)OCO3)C(C#N)=C(N)O2` (stereo not given) gave M5 antag inactive, CHRM5 PAM inactive, CHRM5 agonist inactive, CHRM4 antagonist 30, CHRM4 PAM inactive and CHRM4 agonist inactive.
CNCCCC1Sc2ccccc2Oc2ccccc21 (stereo not given) was read as M5 antag inactive, CHRM5 PAM inactive, CHRM5 agonist inactive, CHRM4 antagonist inactive, CHRM4 PAM inactive and CHRM4 agonist inactive.
For COc1ccc(/C=C2\CN(Cc3ccccc3)C/C(=C\c3ccc(OC)c(O)c3)C2=O)cc1O the results were M5 antag 27, CHRM5 PAM inactive, CHRM5 agonist inactive, CHRM4 antagonist inactive, CHRM4 PAM inactive and CHRM4 agonist inactive.
`CN(C)CCNC(=O)C1(C)Cc2c(-c3cccc(C(F)(F)F)c3)ccnc2O1` (stereo not given) gave M5 antag inactive, CHRM5 PAM inactive, CHRM5 agonist inactive, CHRM4 antagonist inactive, CHRM4 PAM inactive and CHRM4 agonist inactive.
Screening CC1(Oc2ccccc2-c2ccno2)CCN(Cc2csc3ccccc23)C1 (stereo not given) returned M5 antag inactive, CHRM5 PAM inactive, CHRM5 agonist inactive, CHRM4 antagonist 33, CHRM4 PAM inactive and CHRM4 agonist inactive.
Screening CC(C)Cc1ccc(-c2cc(=O)[nH][nH]2)cc1 returned M5 antag 28, CHRM5 PAM inactive, CHRM5 agonist inactive, CHRM4 antagonist inactive, CHRM4 PAM inactive and CHRM4 agonist inactive.
`O=C(CCNC(=O)c1ccccc1)Nc1cccnc1` gave M5 antag inactive, CHRM5 PAM inactive, CHRM5 agonist inactive, CHRM4 antagonist inactive, CHRM4 PAM inactive and CHRM4 agonist inactive.
`COc1ccc(-c2cn(Cc3ccc(C)cc3)nn2)cc1` gave M5 antag inactive, CHRM5 PAM inactive, CHRM5 agonist inactive, CHRM4 antagonist inactive, CHRM4 PAM inactive and CHRM4 agonist inactive.
CC(C)Oc1ccc(S(=O)(=O)N2CCOCC2)cc1NC(=O)c1ccc(N2CCCC2=O)cc1 was read as M5 antag 28, CHRM5 PAM inactive, CHRM5 agonist inactive, CHRM4 antagonist inactive, CHRM4 PAM inactive and CHRM4 agonist inactive.
